Data from ChEMBL document CHEMBL3745659, “Synthesis and Characterization of 4,11-Diaminoanthra[2,3-b]furan-5,10-diones: Tumor Cell Apoptosis through tNOX-Modulated NAD(+)/NADH Ratio and SIRT1” (J Med Chem, 2015).
Activity calls are given as the source filed them. The calls are words filed in the database; no cut-off is given here.

Assays:
[1] = system: AGS; test: Induction of apoptosis in human AGS cells assessed as necrotic cells at 0.1 uM after 24 hrs by annexin V-FITC staining-based flow cytometric analysis (Rvb=0.9%); format: functional
In short: (§1)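 AGS cells exposed to compound for 24 h; Annexin V-FITC staining and flow cytometry used to give percentage of apoptotic cells; mean ± S.E. from at least three independent experiments.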

[2] = Antiproliferative activity against mouse NIH/3T3 cells after 48 hrs by cell impedance based study; details: NIH3T3, 48 h
[3] = target: T1, NAD-dependent protein deacetylase sirtuin-1 (Homo sapiens) (UniProt Q96EB6); test: Inhibition of human recombinant SIRT1 deacetylase activity using Arg-His-Lys-Lys(epsilon-acetyl)-AMC as substrate at 5 uM incubated for 45 mins by fluorescence analysis
T1 sequence (whole entry): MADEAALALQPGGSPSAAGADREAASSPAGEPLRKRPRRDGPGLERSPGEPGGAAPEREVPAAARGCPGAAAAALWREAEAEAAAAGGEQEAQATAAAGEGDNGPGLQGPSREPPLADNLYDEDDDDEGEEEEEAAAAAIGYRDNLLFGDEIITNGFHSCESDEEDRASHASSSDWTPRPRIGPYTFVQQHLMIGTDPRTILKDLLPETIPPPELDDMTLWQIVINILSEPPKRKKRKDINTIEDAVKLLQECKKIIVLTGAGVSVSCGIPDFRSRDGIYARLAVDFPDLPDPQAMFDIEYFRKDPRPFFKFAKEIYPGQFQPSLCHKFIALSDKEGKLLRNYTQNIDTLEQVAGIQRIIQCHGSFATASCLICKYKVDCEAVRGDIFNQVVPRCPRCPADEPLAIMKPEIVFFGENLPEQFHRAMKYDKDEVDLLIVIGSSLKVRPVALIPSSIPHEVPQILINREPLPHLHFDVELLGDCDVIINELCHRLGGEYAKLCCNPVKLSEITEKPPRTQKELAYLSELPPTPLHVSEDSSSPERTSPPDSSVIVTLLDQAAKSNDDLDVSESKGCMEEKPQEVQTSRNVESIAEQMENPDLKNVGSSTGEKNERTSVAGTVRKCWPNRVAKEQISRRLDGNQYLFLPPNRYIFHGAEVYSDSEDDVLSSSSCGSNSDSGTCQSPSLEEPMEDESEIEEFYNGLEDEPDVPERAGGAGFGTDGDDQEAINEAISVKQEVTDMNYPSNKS

[4] = system: AGS; test: Induction of apoptosis in human AGS cells assessed as late apoptotic cells at 1 uM after 24 hrs by annexin V-FITC staining-based flow cytometric analysis (Rvb=0.3%); format: functional; in short: as §1
[5] = system: AGS; test: […] in human AGS cells assessed as downregulation of N-Cad after 24 hrs by Western blot analysis; format: functional, cell-based
[6] = system: AGS; test: Induction of apoptosis in human AGS cells assessed as change in mitochondrial transmembrane potential incubated for 1.5 hrs by DiOC6(3) dye-based flow cytometric analysis; format: functional, cell-based
[7] = system: HeLa; test: Antiproliferative activity against human HeLa cells after 72 hrs by MTT assay; format: functional, cell-based
[8] = system: Calf thymus DNA; test: Binding affinity to calf thymus double stranded DNA assessed as number of base pairs covered by one molecule of compound by spectrophotometric titration method; format: nucleic-acid assay; details: Bos taurus
[9] = system: L1210; test: Antiproliferative activity against mouse L1210 cells after 72 hrs by MTT assay; details: L1210, 72 h
[10] = system: Calf thymus DNA; test: Binding affinity to calf thymus double stranded DNA by spectrophotometric titration method; format: nucleic-acid assay; details: Bos taurus
In short: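 Absorption spectra of compound recorded while double-stranded DNA concentration was increased (spectrophotometric titration); extinction at absorption maxima 540 and 585 nm and band shift followed.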

[11] = system: AGS; test: […] in human AGS cells assessed as upregulation of E-Cad after 24 hrs by Western blot analysis; format: functional, cell-based
[12] = Antiproliferative activity against human K562/4 cells after 72 hrs by MTT assay; format: functional, cell-based; details: K562/4, 72 h
[13] = system: AGS; test: Upregulation of caspase3-directed PARP cleavage in human AGS cells at 5 uM after 24 hrs by Western blot analysis; format: functional, cell-based
[14] = target: T2, Ecto-NOX disulfide-thiol exchanger 2 (Homo sapiens) (UniProt Q16206); test: Inhibition of tNOX in human AGS cells assessed as reduction in cell migration; format: cell-based
T2 sequence (whole entry): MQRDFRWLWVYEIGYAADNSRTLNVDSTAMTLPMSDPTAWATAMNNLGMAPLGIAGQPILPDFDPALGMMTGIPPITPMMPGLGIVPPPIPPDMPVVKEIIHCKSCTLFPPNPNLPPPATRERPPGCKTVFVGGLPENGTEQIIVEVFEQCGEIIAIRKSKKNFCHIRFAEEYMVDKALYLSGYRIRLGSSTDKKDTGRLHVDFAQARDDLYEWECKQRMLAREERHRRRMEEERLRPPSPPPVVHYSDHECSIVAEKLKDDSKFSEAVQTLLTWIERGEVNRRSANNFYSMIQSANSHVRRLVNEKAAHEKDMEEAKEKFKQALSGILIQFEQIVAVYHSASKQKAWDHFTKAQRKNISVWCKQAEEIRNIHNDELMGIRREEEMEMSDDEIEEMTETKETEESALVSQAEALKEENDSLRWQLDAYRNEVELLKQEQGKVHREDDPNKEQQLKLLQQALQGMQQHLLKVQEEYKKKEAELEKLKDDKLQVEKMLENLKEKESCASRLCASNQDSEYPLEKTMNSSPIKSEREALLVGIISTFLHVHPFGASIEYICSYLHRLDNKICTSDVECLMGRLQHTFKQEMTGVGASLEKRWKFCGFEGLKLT

[15] = system: AGS; test: Induction of apoptosis in human AGS cells assessed as viable cells at 0.05 uM after 24 hrs by annexin V-FITC staining-based flow cytometric analysis (Rvb=91.5%); format: functional; details: read-out: Activity; in short: as §1

## CNCCNc1c2c(c(NCCNC)c3occc13)C(=O)c1ccccc1C2=O
[1]
  Activity: 10.2%
[2]
  IC50: 230 nM
[3]
  inhibition: Active
[4]
  Activity: 1.3%
[5]
  Activity: Active
[6]
  Activity: Active
[7]
  IC50: 170 nM
[8]
  Activity: 3
[9]
  IC50: 100 nM
[10]
  Ka: 2.5 ×10⁶ /M
[11]
  Activity: Active
[12]
  IC50: 150 nM
[13]
  Activity: Active
[14]
  inhibition: Active
[15]
  viability at 0.05 µM: 78.9%
